Screens deposited in PubChem by several laboratories.
A selection: hits, their analogues and other compounds. The true share with any hit is near 3.7%.
Cl transport mod: modulators of human KCC2 chloride dependent transport; B-score of Tl+ flux slope (higher = more flux/activation; lower = inhibition) at 10 µM; KCC2 cells, thallium flux FluoZin-2 fluorescence; actives 2.2% (n = 190,000);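 active = thallium flux slope and its plate-corrected score both differing from the plate sample mean at a set confidence after two filtering rounds, in either direction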;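 also: slope of fluorescence scaled to starting intensity during 10 to 20 s after thallium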
MT stabilizer: stabilizes microtubules in HeLa cells | HeLa tubulin immunostaining HCS, 24 h; share of cells brighter than vehicle mean+2SD | AID 2205 | % tubulin-high responders, % at 10 µM | actives 0.83% (n = 200,000);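 active = plate Z-score above 3 for both tubulin-high and condensed-nucleus cell shares, with cell loss under 80%, at 10 µM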;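 also: anti alpha tubulin signal scored within the nucleus-defined area of each cell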
bCat nuc transl: beta-catenin nuclear translocation modulation; HeLa beta-catenin nuclear translocation, immunofluorescence imaging; nuclear translocation activity, % at 5 µM; actives 0.3% (n = 190,000);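 active = nuclear translocation activity above 50% at 5 µM, with a well cell count of 50 or more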;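 also: per-cell ratio of nuclear to cytoplasmic median beta-catenin stain intensity; plate controls were DMSO negative control for no effect and GSK-3 inhibitor IX positive control for full effect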
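Test system: HeLa cells, endogenous beta-catenin; Compound: single 5 µM dose plus 0.02–20 µM confirmation series; Times: compound exposure 24 h at 37°C; Signal: fluorescence imaging of beta-catenin antibody stain plus DAPI; Read-out: % activation, nuclear-to-cytoplasmic median beta-catenin signal ratio per cell.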
ROMK primary: modulators of human ROMK potassium channel; actives 2% (n = 130,000); Tet-inducible ROMK, thallium flux fluorescence; actives lie on both sides; B-score at 10 µM; P48048;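 active = signal ratio slope over the read window, or its plate-corrected B-score, at least 3 SD from the plate mean, either direction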;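 also: B-score of the F/F0 ratio slope over 7 to 12 s after thallium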
Target sequence (P48048 whole entry, looked up): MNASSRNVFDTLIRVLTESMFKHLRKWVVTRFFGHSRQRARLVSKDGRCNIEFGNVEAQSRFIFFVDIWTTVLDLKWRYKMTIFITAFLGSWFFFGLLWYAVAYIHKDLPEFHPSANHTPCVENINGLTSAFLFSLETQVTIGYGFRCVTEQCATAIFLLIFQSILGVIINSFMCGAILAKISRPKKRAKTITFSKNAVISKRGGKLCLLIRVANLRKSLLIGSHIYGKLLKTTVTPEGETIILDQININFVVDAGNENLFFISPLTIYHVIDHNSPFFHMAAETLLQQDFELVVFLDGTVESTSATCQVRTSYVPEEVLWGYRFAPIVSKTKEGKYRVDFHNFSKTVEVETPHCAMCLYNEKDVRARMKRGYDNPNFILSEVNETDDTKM
DTT redox prof: compounds producing H2O2 with reducing agent – biochemical, NIH compound library profiling, artefact control for MLSCN library redox annotation, primary screen; activation, % at 10 µM; actives 0.03% (n = 200,000); DTT-dependent redox cycling H2O2, phenol red/HRP absorbance; 100% = 100 µM peroxide control, 0% = buffer;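 active = activation of at least 50% relative to the plate's high and low controls in the primary single-dose screen; inactive = activation below 50%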;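 also: compound incubated with DTT at 0.8 mM final as the reducing agent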
ROMK hit retest: retested hit modulating human ROMK potassium channel; shares compounds with ROMK primary; ROMK thallium flux, fluorescence ratio; stronger effect = lower value; normalized thallium flux (F/F0 slope) at 10 µM; actives 54% (n = 3,000); AID 1917;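 active = Flux at 10 µM at least 3 SD below or above vehicle control mean in one or both replicates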
Starred values were filed as active, the others as inactive; ? = inconclusive; · = no result shown.

SMILES | Cl transport mod | MT stabilizer | bCat nuc transl | ROMK primary | DTT redox prof | ROMK hit retest
COc1ccc(CNCCC(c2ccccc2)c2ccc3c(c2)OCO3)cc1 (stereo not drawn) | 0.84 | 3 | · | · | -3 | 0.053*
Oc1ccc(N=Nc2cccc(Cl)c2)cc1C=Nc1ccc(N2CCOCC2)cc1 | -0.14 | 3 | 0 | · | 1 | ·
O=C1N=C(N2CCOCC2)S/C1=C/c1cccs1 | 0.027 | 1 | -3 | · | -3 | ·
O=C(Cn1nnc2ccccc21)N/N=C/c1ccco1 | 0.32 | 8 | 1 | · | 1 | ·
C=C(c1ccc(OC)cc1)c1ccc(OC)cc1 | -1.1 | 6 | 88* | 1.9* | 0 | 0.079
Cc1c(C(=O)NN)sc(-c2ccccc2)c1C#N | 0.13 | 2 | 0 | -0.55 | 0 | ·
Cc1ccc(S(=O)(=O)/N=C2/NC(=O)/C(=C/c3ccccc3)S2)cc1 | 1.1 | 3 | 0 | -4.6* | 0 | 0.051*
COc1ccccc1NNC(=O)c1cc(C(C)(C)C)nn1Cc1ccccc1 | 0.54 | · | 0 | · | · | 0.066*
Brc1ccc(-c2ccc(/C=N/Nc3nc(N4CCOCC4)nc(N4CCOCC4)n3)o2)cc1 | -0.21 | 3 | -3 | 0.11 | -1 | 0.075
O=C(Nc1c(Cl)ccc2nsnc12)c1cccnc1 | 1.4 | 3 | 0 | · | 0 | ·
CCOC(=O)c1c(-c2ccc(-c3ccccc3)cc2)csc1NC(=O)C1C2CCC(O2)C1C(=O)O (stereo not drawn) | · | 3 | · | · | 0 | 0.11*
Cc1ccc(NC(=O)c2ccc(COc3ccc4c(c3)CCC4)cc2)c(C)c1 | -0.26 | 3 | -1 | · | 1 | ·
CC(=O)C1(C)OC(N)=C(C#N)C(c2ccccc2)C1(C#N)C#N (stereo not drawn) | 0.13 | 2 | · | -3.3* | -2 | ?
O=C(COC(=O)c1cc(=O)[nH]c2ccc(Br)cc12)c1ccccc1 | -0.53 | 1 | -1 | 0.75 | 0 | ·
Cc1ccc(CCN2C(=O)CCC2(C)C(=O)NC2CCCC2)cc1 (stereo not drawn) | 0.45 | 4 | 1 | 1 | 1 | 0.072
CCOC(=O)C1=C(C)NC(C)=C(C(=O)OCC)C1c1sccc1C | · | 3 | 0 | -5.3* | -4 | 0.048*
O=C(CCc1nnc(CCc2ccccc2)o1)N1CCCC1c1nccs1 (stereo not drawn) | -0.057 | 4 | -2 | · | -1 | ·
CCn1c(=O)c([N+](=O)[O-])c(Cl)c2ccccc21 | -2.4 | 1 | 0 | -4.9* | -1 | 0.046*
CN1CCN(c2ccc([N+](=O)[O-])cc2/C=N/NC(=O)c2cccc([N+](=O)[O-])c2)CC1 | -0.75 | 3 | -3 | -2.3* | -1 | 0.058*
O=C(/C=C/NNC(=O)c1ccc(Cl)cc1)c1ccccc1 | -0.16 | 2 | -2 | 0.96 | -2 | ·
O=c1c2ccccc2nc2n1C(CSCc1ccc(Cl)cc1)CS2 (stereo not drawn) | -1.7 | 3 | -1 | · | -3 | 0.066*
COc1ccc(/C=C/C(=O)c2cc(Br)ccc2OC(=O)c2ccco2)cc1OC | -0.16 | 4 | 29 | 2.2 | 0 | 0.083
Cc1cc(C(=O)NNC(=O)c2ccc(C(F)(F)F)cc2)no1 | 4.9 | · | 0 | 1.2 | · | ·
CCN1C(=O)C(CC(=O)Nc2ccc(F)cc2)N(CCCN2CCN(c3ccc(F)cc3)CC2)C1=S (stereo not drawn) | -0.12 | 3 | 0 | -0.29 | 0 | ·
CCCCn1c(=O)[nH]c(=O)c2c1nc(-c1ccc(C#N)cc1)n2C1CCCC1 | -1.1 | 2 | -4 | 0.12 | 3 | ·
Cc1ccc(OCC(=O)N2CCc3ccccc3C2)c([N+](=O)[O-])n1 | -1.9 | 3 | -3 | -0.41 | 0 | ·
CC(C)(C)n1nnnc1C(c1cccc(C#N)c1)N1CCCc2ccccc21 (stereo not drawn) | · | 6 | -9 | -4* | 0 | 0.065*
CCN(CC)CCNC(=O)CSc1c2c(nc3cc(Cl)ccc13)CCCC2 | -0.41 | 5 | 0 | · | 2 | ·
Cc1ccsc1/C=N/n1c(-c2cc(-c3ccccc3)n[nH]2)n[nH]c1=S | -0.12 | · | -3 | · | · | ·
COc1cccc(C2C(C(=O)c3ccco3)=C(O)C(=O)N2CCN(C)C)c1OC (stereo not drawn) | -0.059 | 2 | · | 1 | 0 | ·
